Experimental data taken from ChEMBL document CHEMBL3352416, “Discovery of carbohybrid-based 2-aminopyrimidine analogues as a new class of rapid-acting antimalarial agents using image-based cytological profiling assay” (J Med Chem, 2014).
pEC50: −log10 of the molar value. The source made the active and inactive calls. No cut-off for these calls is given here.

Legend:
[1] = test system: Plasmodium falciparum; assay: Antimalarial activity against Plasmodium falciparum K1 by automated image mining based cytological profiling assay; format: functional, organism-based
Outline: (§1)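 Parasite cultures in 384-well format, read by automated imaging. Infected erythrocytes detected by DAPI nuclear staining against WGA-AlexaFluor 488 host-cell stain, and viability by Mitotracker Red CMXRos. Total culture parasitaemia quantified. EC50 given as mean±SD of two independent experiments, each in duplicate.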

[2] = test system: Plasmodium falciparum; assay: Antimalarial activity against tightly synchronized Plasmodium falciparum W2 assessed as parasite stage accumulation index at schizonts stages at 10 uM treated at 30 hrs post-invasion for continuous duration of 36 hrs by automated image mining based cytological profiling assay; format: functional
[3] = test system: Plasmodium falciparum; assay: Antimalarial activity against tightly synchronized Plasmodium falciparum W2 assessed as parasite stage accumulation index at schizonts stages at 10 uM treated at 6 hrs post-invasion for continuous duration of 36 hrs by automated image mining based cytological profiling assay; format: functional
Outline: (§2)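 Tightly synchronized cultures exposed to 10 µM final from 6 hpi (early ring), 18 hpi (late ring) or 30 hpi (mid-trophozoite) for a continuous 36 h. Erythrocytes stained with WGA-AlexaFluor 488, parasite nuclei with DAPI, functional mitochondria with Mitotracker Red CMXRos. Stages (early rings, late rings, trophozoites, schizonts) classified by nuclear spot number and size. Viable parasitaemia and stage accumulation index obtained by automated image analysis.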

[4] = test system: Plasmodium falciparum; assay: Antimalarial activity against tightly synchronized Plasmodium falciparum K1 assessed as parasite stage accumulation index at schizonts stages at 10 uM treated at 18 hrs post-invasion for continuous duration of 36 hrs by automated image mining based cytological profiling assay; format: functional; outline: as §2
[5] = test system: Plasmodium falciparum; assay: Antimalarial activity against Plasmodium falciparum K1 assessed as reduction in parasite stage accumulation index at 10 uM treated at 42 hrs post-invasion for 24 hrs by automated image mining based cytological profiling assay; format: functional, organism-based
Outline: (§3)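 Tightly synchronized cultures exposed from the 42 hpi mid-schizont point for 24 h to 10 µM final. Host cells stained with wheat germ agglutinin-AlexaFluor 488, parasite nuclei with DAPI and live-parasite mitochondria with Mitotracker Red CMXRos. Infected and viable parasitaemia and stage proportions quantified by automated image mining. Stage accumulation indices and parasitaemia reduction index derived.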

[6] = test system: Plasmodium falciparum; assay: Antimalarial activity against Plasmodium falciparum K1 assessed as increase in schizonts parasite stage accumulation index at 10 uM treated at 42 hrs post-invasion for 24 hrs by automated image mining based cytological profiling assay; format: functional, organism-based; outline: as §3
[7] = test system: Plasmodium falciparum; assay: Antimalarial activity against tightly synchronized Plasmodium falciparum W2 assessed as parasite stage accumulation index at late ring stages at 10 uM treated at 18 hrs post-invasion for continuous duration of 36 hrs by automated image mining based cytological profiling assay; format: functional; outline: as §2
[8] = test system: Plasmodium falciparum; assay: Antimalarial activity against tightly synchronized Plasmodium falciparum HB3 assessed as parasite stage accumulation index at late ring stages at 10 uM treated at 18 hrs post-invasion for continuous duration of 36 hrs by automated image mining based cytological profiling assay; format: functional; outline: as §2
[9] = test system: Plasmodium falciparum; assay: Antimalarial activity against tightly synchronized Plasmodium falciparum W2 assessed as parasite stage accumulation index at early ring stages at 10 uM treated at 6 hrs post-invasion for continuous duration of 36 hrs by automated image mining based cytological profiling assay; format: functional; outline: as §2
[10] = test system: Plasmodium falciparum; assay: Antimalarial activity against tightly synchronized Plasmodium falciparum HB3 assessed as parasite stage accumulation index at trophozoites stages at 10 uM treated at 6 hrs post-invasion for continuous duration of 36 hrs by automated image mining based cytological profiling assay; format: functional; outline: as §2
[11] = test system: Plasmodium falciparum; assay: Antimalarial activity against tightly synchronized Plasmodium falciparum W2 assessed as parasite stage accumulation index at trophozoites stages at 10 uM treated at 6 hrs post-invasion for continuous duration of 36 hrs by automated image mining based cytological profiling assay; format: functional
[12] = test system: Plasmodium falciparum; assay: Antimalarial activity against tightly synchronized Plasmodium falciparum HB3 assessed as parasite stage accumulation index at trophozoites stages at 10 uM treated at 18 hrs post-invasion for continuous duration of 36 hrs by automated image mining based cytological profiling assay; format: functional; outline: as §2
[13] = test system: Plasmodium falciparum; assay: Antimalarial activity against Plasmodium falciparum HB3 assessed as reduction in parasite stage accumulation index at 10 uM treated at 42 hrs post-invasion for 24 hrs by automated image mining based cytological profiling assay; format: functional; outline: as §3
[14] = test system: Plasmodium falciparum; assay: Antimalarial activity against Plasmodium falciparum W2 assessed as increase in schizonts parasite stage accumulation index at 10 uM treated at 42 hrs post-invasion for 24 hrs by automated image mining based cytological profiling assay; format: functional, organism-based; outline: as §3
[15] = test system: Plasmodium falciparum; assay: Antimalarial activity against tightly synchronized Plasmodium falciparum HB3 assessed as parasite stage accumulation index at late ring stages at 10 uM treated at 6 hrs post-invasion for continuous duration of 36 hrs by automated image mining based cytological profiling assay; format: functional; outline: as §2
[16] = test system: Plasmodium falciparum; assay: Antimalarial activity against tightly synchronized Plasmodium falciparum K1 assessed as parasite stage accumulation index at schizonts stages at 10 uM treated at 30 hrs post-invasion for continuous duration of 36 hrs by automated image mining based cytological profiling assay; format: functional; outline: as §2
[17] = test system: Plasmodium falciparum; assay: Antimalarial activity against tightly synchronized Plasmodium falciparum K1 assessed as parasite stage accumulation index at late ring stages at 10 uM treated at 18 hrs post-invasion for continuous duration of 36 hrs by automated image mining based cytological profiling assay; format: functional; outline: as §2
[18] = test system: Plasmodium falciparum; assay: Antimalarial activity against tightly synchronized Plasmodium falciparum W2 assessed as parasite stage accumulation index at trophozoites stages at 10 uM treated at 30 hrs post-invasion for continuous duration of 36 hrs by automated image mining based cytological profiling assay; format: functional; outline: as §2
[19] = test system: Plasmodium falciparum; assay: Antimalarial activity against Plasmodium falciparum HB3 assessed as increase in schizonts parasite stage accumulation index at 10 uM treated at 42 hrs post-invasion for 24 hrs by automated image mining based cytological profiling assay; format: functional; outline: as §3
[20] = test system: Plasmodium falciparum; assay: Antimalarial activity against Plasmodium falciparum HB3 by automated image mining based cytological profiling assay; format: functional; outline: as §1
[21] = test system: Plasmodium falciparum; assay: Antimalarial activity against tightly synchronized Plasmodium falciparum K1 assessed as parasite stage accumulation index at schizonts stages at 10 uM treated at 6 hrs post-invasion for continuous duration of 36 hrs by automated image mining based cytological profiling assay; format: functional; outline: as §2
[22] = test system: Plasmodium falciparum; assay: Antimalarial activity against tightly synchronized Plasmodium falciparum K1 assessed as parasite stage accumulation index at early ring stages at 10 uM treated at 6 hrs post-invasion for continuous duration of 36 hrs by automated image mining based cytological profiling assay; format: functional; outline: as §2
[23] = test system: Plasmodium falciparum; assay: Antimalarial activity against tightly synchronized Plasmodium falciparum W2 assessed as parasite stage accumulation index at trophozoites stages at 10 uM treated at 18 hrs post-invasion for continuous duration of 36 hrs by automated image mining based cytological profiling assay; format: functional
[24] = test system: Plasmodium falciparum; assay: Antimalarial activity against tightly synchronized Plasmodium falciparum K1 assessed as parasite stage accumulation index at trophozoites stages at 10 uM treated at 18 hrs post-invasion for continuous duration of 36 hrs by automated image mining based cytological profiling assay; format: functional; outline: as §2
[25] = test system: Plasmodium falciparum; assay: Antimalarial activity against tightly synchronized Plasmodium falciparum K1 assessed as parasite stage accumulation index at trophozoites stages at 10 uM treated at 30 hrs post-invasion for continuous duration of 36 hrs by automated image mining based cytological profiling assay; format: functional; outline: as §2
[26] = test system: Plasmodium falciparum; assay: Antimalarial activity against tightly synchronized Plasmodium falciparum HB3 assessed as parasite stage accumulation index at schizonts stages at 10 uM treated at 18 hrs post-invasion for continuous duration of 36 hrs by automated image mining based cytological profiling assay; format: functional; outline: as §2
[27] = test system: Plasmodium falciparum; assay: Antimalarial activity against Plasmodium falciparum W2 assessed as reduction in parasite stage accumulation index at 10 uM treated at 42 hrs post-invasion for 24 hrs by automated image mining based cytological profiling assay; format: functional, organism-based; outline: as §3
[28] = test system: Plasmodium falciparum; assay: Antimalarial activity against tightly synchronized Plasmodium falciparum HB3 assessed as parasite stage accumulation index at schizonts stages at 10 uM treated at 6 hrs post-invasion for continuous duration of 36 hrs by automated image mining based cytological profiling assay; format: functional; outline: as §2
[29] = test system: Plasmodium falciparum; assay: Antimalarial activity against tightly synchronized Plasmodium falciparum K1 assessed as parasite stage accumulation index at trophozoites stages at 10 uM treated at 6 hrs post-invasion for continuous duration of 36 hrs by automated image mining based cytological profiling assay; format: functional
[30] = test system: Plasmodium falciparum; assay: Antimalarial activity against Plasmodium falciparum W2 by automated image mining based cytological profiling assay; format: functional, organism-based; outline: as §1
[31] = test system: Plasmodium falciparum; assay: Antimalarial activity against tightly synchronized Plasmodium falciparum HB3 assessed as parasite stage accumulation index at schizonts stages at 10 uM treated at 30 hrs post-invasion for continuous duration of 36 hrs by automated image mining based cytological profiling assay; format: functional
[32] = test system: Plasmodium falciparum; assay: Antimalarial activity against tightly synchronized Plasmodium falciparum K1 assessed as parasite stage accumulation index at late ring stages at 10 uM treated at 6 hrs post-invasion for continuous duration of 36 hrs by automated image mining based cytological profiling assay; format: functional
[33] = test system: Plasmodium falciparum; assay: Antimalarial activity against tightly synchronized Plasmodium falciparum HB3 assessed as parasite stage accumulation index at early ring stages at 10 uM treated at 6 hrs post-invasion for continuous duration of 36 hrs by automated image mining based cytological profiling assay; format: functional
[34] = test system: Plasmodium falciparum; assay: Antimalarial activity against tightly synchronized Plasmodium falciparum W2 assessed as parasite stage accumulation index at late ring stages at 10 uM treated at 6 hrs post-invasion for continuous duration of 36 hrs by automated image mining based cytological profiling assay; format: functional
[35] = test system: Plasmodium falciparum; assay: Antimalarial activity against tightly synchronized Plasmodium falciparum W2 assessed as parasite stage accumulation index at schizonts stages at 10 uM treated at 18 hrs post-invasion for continuous duration of 36 hrs by automated image mining based cytological profiling assay; format: functional

COc1ccc(CO[C@@H]([C@H](O)COC(c2ccccc2)(c2ccccc2)c2ccccc2)[C@H](OCc2ccc(OC)cc2)c2cnc(N(C)C)nc2)cc1
pEC50 [1]: 6.70

COc1ccc(CO[C@H]([C@H](O)COC(c2ccccc2)(c2ccccc2)c2ccccc2)[C@H](OCc2ccc(OC)cc2)c2cnc(N(C)C)nc2)cc1
pEC50 [1]: 6.25

COc1ccc(CO[C@H]([C@H](O)COC(c2ccccc2)(c2ccccc2)c2ccccc2)[C@H](OCc2ccc(OC)cc2)c2cnn(C)c2)cc1
pEC50 [1]: 6.32

COc1ccc(CO[C@H]([C@H](OCc2ccc(OC)cc2)c2cnn(C)c2)[C@@H](COC(c2ccccc2)(c2ccccc2)c2ccccc2)OS(C)(=O)=O)cc1
pEC50 [1]: 6.80

COc1ccc(CO[C@@H]([C@H](OCc2ccc(OC)cc2)c2cnc(N(C)C)nc2)[C@@H](COC(c2ccccc2)(c2ccccc2)c2ccccc2)OS(C)(=O)=O)cc1
pEC50 [1]: 6.70

COc1ccc(O[C@@H]([C@H](Oc2ccc(OC)cc2)c2cnn(C)c2)[C@@H](COC(c2ccccc2)(c2ccccc2)c2ccccc2)OS(C)(=O)=O)cc1
pEC50 [1]: 6.63

COc1ccc(CO[C@H]([C@H](OCc2ccc(OC)cc2)c2cnc(N(C)C)nc2)[C@@H](CO)OS(C)(=O)=O)cc1
pEC50 [1]: 5.30

COc1ccc(CO[C@@H]([C@H](CO)N=[N+]=[N-])[C@H](OCc2ccc(OC)cc2)c2cnc(N(C)C)nc2)cc1
pEC50 [1]: 5.26

COc1ccc(CO[C@H]([C@H](COC(c2ccccc2)(c2ccccc2)c2ccccc2)N=[N+]=[N-])[C@H](OCc2ccc(OC)cc2)c2cnc(N(C)C)nc2)cc1
pEC50 [1]: 6.78

COc1ccc(CO[C@@H]([C@H](COCc2ccccc2)N=[N+]=[N-])[C@H](OCc2ccc(OC)cc2)c2cnc(N(C)C)nc2)cc1
pEC50 [1]: 5.85

COc1ccc(CO[C@H]([C@H](COCc2ccccc2)N=[N+]=[N-])[C@H](OCc2ccc(OC)cc2)c2cnc(N(C)C)nc2)cc1
pEC50 [1]: 5.92

COc1ccc(CO[C@@H]([C@H](COS(C)(=O)=O)N=[N+]=[N-])[C@H](OCc2ccc(OC)cc2)c2cnc(N(C)C)nc2)cc1
pEC50 [1]: 5.18

COc1ccc(CO[C@H]([C@H](COS(C)(=O)=O)N=[N+]=[N-])[C@H](OCc2ccc(OC)cc2)c2cnc(N(C)C)nc2)cc1
pEC50 [1]: 4.93

C[C@@H]1CC[C@H]2[C@@H](C)C(=O)O[C@@H]3O[C@@]4(C)CC[C@@H]1[C@]32OO4 [ARTEMISININ]
Activity [2]: 1.05
Activity [3]: 0.47
Activity [4]: 0.26
inhibition [5]: Active
inhibition [6]: Active
Activity [7]: 2.01
Activity [8]: 4.4
Activity [9]: 2.06
Activity [10]: 0.37
Activity [11]: 0.81
Activity [12]: 1.06
inhibition [13]: Active
inhibition [14]: Active
Activity [15]: 3.53
Activity [16]: 0.31
pEC50 [1]: 8.52
Activity [17]: 2.52
Activity [18]: 1.51
inhibition [19]: Active
pEC50 [20]: 7.74
Activity [21]: 0.17
Activity [22]: 1.96
Activity [23]: 1.06
Activity [24]: 0.7
Activity [25]: 1.09
Activity [26]: 0.47
inhibition [27]: Active
Activity [28]: 0.11
Activity [29]: 0.51
pEC50 [30]: 7.96

CCN(CC)CCCC(C)Nc1ccnc2cc(Cl)ccc12 (centres undefined) [CHLOROQUINE]
Activity [3]: 0.53
Activity [4]: 0.37
Activity [7]: 1.82
Activity [8]: 2.17
Activity [9]: 1.78
Activity [10]: 0.52
Activity [11]: 0.65
Activity [12]: 1.85
Activity [15]: 3.05
Activity [16]: 0.56
Activity [31]: 1.83
pEC50 [1]: 6.68
Activity [32]: 1.62
Activity [17]: 1.38
Activity [18]: 1.26
Activity [33]: 1.82
pEC50 [20]: 7.48
Activity [21]: 0.25
Activity [22]: 1.72
Activity [24]: 1.22
Activity [34]: 1.51
Activity [25]: 0.75
Activity [26]: 0.82
Activity [35]: 1.64
Activity [28]: 0.2
pEC50 [30]: 6.66
